Format in all cases: functional
The test system of assay [1] is Malme-3M. As to the kind of experiment: Cytotoxicity against human MALME-3M cells at 10^-5 M after 48 hrs by SRB assay. Conditions: read-out: GI.
Assay [2] deals with MCF7. Briefly: Cytotoxicity against human MCF7 cells at 10^-7 M after 48 hrs by SRB assay. Conditions: MCF7, 48 h, read-out: GI.
The nature of assay [3]: Cytotoxicity against human EKVX cells at 10^-8 M after 48 hrs by SRB assay. Conditions: read-out: GI. On the technique in general: In SRB staining, fixed cells bind dye roughly in proportion to their protein.
Assay [4] deals with BT-549. Briefly: Cytotoxicity against human BT549 cells at 10^-7 M after 48 hrs by SRB assay. Conditions: BT-549, 48 h, read-out: GI.
The test system of assay [5] is DU-145. As to the kind of experiment: Cytotoxicity against human DU145 cells at 10^-8 M after 48 hrs by SRB assay. Conditions: DU-145, 48 h, read-out: GI.
Assay [6] deals with RPMI-8226. Briefly: Cytotoxicity against human RPMI8226 cells at 10^-8 M after 48 hrs by SRB assay. Conditions: RPMI-8226, 48 h, read-out: GI.
For assay [7], the system named is LOX IMVI. Briefly: Cytotoxicity against human LOXIMVI cells at 10^-8 M after 48 hrs by SRB assay. Conditions: read-out: GI.
The subject of assay [8] is 786-0. Briefly: Cytotoxicity against human 786-0 cells at 10^-7 M after 48 hrs by SRB assay. Conditions: 786-0, 48 h, read-out: GI.
Assay [9] deals with K562. Briefly: Cytotoxicity against human K562 cells at 10^-7 M after 48 hrs by SRB assay. Conditions: K562, 48 h, read-out: GI.
Assay [10] concerns SF-268. Briefly: Cytotoxicity against human SF268 cells at 10^-7 M after 48 hrs by SRB assay. Conditions: SF-268, 48 h, read-out: GI.
In assay [11] the test system is HL-60(TB). As to the kind of experiment: Cytotoxicity against human HL-60(TB) cells at 10^-8 M after 48 hrs by SRB assay. Conditions: HL-60, 48 h, read-out: GI. In a few lines: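 NCI 60-human-tumour-cell-line screen run over a 5-log dose range (100, 10, 1, 0.1 and 0.01 µM). Cells were exposed to drug for 48 h. Growth was estimated by sulforhodamine B protein staining. Values are percent growth inhibition at each concentration, relative to untreated control cells.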

The subject of assay [12] is HCC 2998. Briefly: Cytotoxicity against human HCC2998 cells at 10^-7 M after 48 hrs by SRB assay. Conditions: HCC 2998, 48 h, read-out: GI.
Assay [13] concerns SR. Briefly: Cytotoxicity against human SR cells at 10^-5 M after 48 hrs by SRB assay. Conditions: read-out: GI.
The test system of assay [14] is RXF 393. As to the kind of experiment: Cytotoxicity against human RXF393 cells at 10^-8 M after 48 hrs by SRB assay. Conditions: RXF 393, 48 h, read-out: GI.
Assay [15] deals with SK-MEL-28. As to the kind of experiment: Cytotoxicity against human SK-MEL-28 cells at 10^-7 M after 48 hrs by SRB assay. Conditions: SK-MEL-28, 48 h, read-out: GI.
Assay [16] deals with HCC 2998. As to the kind of experiment: Cytotoxicity against human HCC2998 cells at 10^-5 M after 48 hrs by SRB assay. Conditions: HCC 2998, 48 h, read-out: GI.
Assay [17] is described as follows: Cytotoxicity against human Hs578T cells at 10^-8 M after 48 hrs by SRB assay. Conditions: Hs-578T, read-out: GI.
Assay [18] is described as follows: Cytotoxicity against human UACC257 cells at 10^-8 M after 48 hrs by SRB assay. Conditions: UACC-257, 48 h, read-out: GI.
The nature of assay [19]: Cytotoxicity against human OVCAR4 cells at 10^-8 M after 48 hrs by SRB assay. Conditions: OVCAR-4, 48 h, read-out: GI.
In assay [20] the test system is SNB-75. Briefly: Cytotoxicity against human SNB75 cells at 10^-7 M after 48 hrs by SRB assay. Conditions: SNB-75, 48 h, read-out: GI.
The test system of assay [21] is SNB-19. Briefly: Cytotoxicity against human SNB19 cells at 10^-7 M after 48 hrs by SRB assay. Conditions: SNB-19, 48 h, read-out: GI.
In assay [22] the test system is HT-29. As to the kind of experiment: Cytotoxicity against human HT-29 cells at 10^-7 M after 48 hrs by SRB assay. Conditions: HT-29, 48 h, read-out: GI.
For assay [23], the system named is NCI-H460. As to the kind of experiment: Cytotoxicity against human NCI-H460 cells at 10^-8 M after 48 hrs by SRB assay. Conditions: NCI-H460, 48 h, read-out: GI.
Assay [24] is described as follows: Cytotoxicity against human OVCAR5 cells at 10^-8 M after 48 hrs by SRB assay. Conditions: OVCAR-5, 48 h, read-out: GI.
The subject of assay [25] is SN12C. Briefly: Cytotoxicity against human SN12C cells at 10^-7 M after 48 hrs by SRB assay. Conditions: read-out: GI.
Assay [26] deals with HCT-116. Briefly: Cytotoxicity against human HCT116 cells at 10^-8 M after 48 hrs by SRB assay. Conditions: HCT-116, 48 h, read-out: GI.
Assay [27] can be described thus: Cytotoxicity against human UACC257 cells after 48 hrs by SRB assay. Conditions: UACC-257, 48 h.
Assay [28] relates to SR. Briefly: Cytotoxicity against human SR cells at 10^-8 M after 48 hrs by SRB assay. Conditions: read-out: GI.
For assay [29], the system named is SK-OV-3. Briefly: Cytotoxicity against human SKOV3 cells at 10^-8 M after 48 hrs by SRB assay. Conditions: SK-OV-3, 48 h, read-out: GI.
The subject of assay [30] is U-251. Briefly: Cytotoxicity against human U251 cells at 10^-8 M after 48 hrs by SRB assay. Conditions: U-251, 48 h, read-out: GI.
In assay [31] the test system is 786-0. Briefly: Cytotoxicity against human 786-0 cells at 10^-8 M after 48 hrs by SRB assay. Conditions: 786-0, 48 h, read-out: GI.
A short description of assay [32]: Cytotoxicity against human Hs578T cells at 10^-7 M after 48 hrs by SRB assay. Conditions: Hs-578T, read-out: GI.
For assay [33], the system named is NCI-H522. As to the kind of experiment: Cytotoxicity against human NCI-H522 cells at 10^-7 M after 48 hrs by SRB assay. Conditions: NCI-H522, 48 h, read-out: GI.
In assay [34] the test system is MDA-MB-231. As to the kind of experiment: Cytotoxicity against human MDA-MB-231 cells at 10^-8 M after 48 hrs by SRB assay. Conditions: MDA-MB-231, 48 h, read-out: GI.
Assay [35] has as its system SF-268. Briefly: Cytotoxicity against human SF268 cells at 10^-8 M after 48 hrs by SRB assay. Conditions: SF-268, 48 h, read-out: GI.
Assay [36] deals with CAKI-1. Briefly: Cytotoxicity against human Caki1 cells at 10^-7 M after 48 hrs by SRB assay. Conditions: CAKI-1, 48 h, read-out: GI.
Assay [37] has as its system HOP-92. As to the kind of experiment: Cytotoxicity against human HOP92 cells at 10^-8 M after 48 hrs by SRB assay. Conditions: HOP-92, 48 h, read-out: GI.
For assay [38], the system named is HOP-92. As to the kind of experiment: Cytotoxicity against human HOP92 cells at 10^-7 M after 48 hrs by SRB assay. Conditions: HOP-92, 48 h, read-out: GI.
Assay [39] has as its system HOP-62. Briefly: Cytotoxicity against human HOP62 cells at 10^-8 M after 48 hrs by SRB assay. Conditions: HOP-62, 48 h, read-out: GI.
Assay [40] deals with M14. Briefly: Cytotoxicity against human M14 cells at 10^-7 M after 48 hrs by SRB assay. Conditions: M14, 48 h, read-out: GI.
The test system of assay [41] is ACHN. Briefly: Cytotoxicity against human ACHN cells at 10^-8 M after 48 hrs by SRB assay. Conditions: read-out: GI.
Assay [42] can be described thus: Cytotoxicity against human OVCAR5 cells at 10^-7 M after 48 hrs by SRB assay. Conditions: OVCAR-5, 48 h, read-out: GI.
Assay [43] deals with NCI/ADR-RES. Briefly: Cytotoxicity against human NCI/ADR-RES cells at 10^-7 M after 48 hrs by SRB assay. Conditions: read-out: GI.

These results are taken from ChEMBL document CHEMBL3120154, “2-[N-Alkyl(R-phenyl)-aminomethyl]-3-phenyl-7-trifluoromethylquinoxalines as anticancer agents inhibitors of folate enzymes” (Eur J Med Chem, 2014).

As for `C#CCN(Cc1nc2cc(C(F)(F)F)ccc2nc1-c1ccccc1)c1ccc(C)cc1`, the inhibition of growth at 10 µM in assay [1] was 41%.

Consider `CCN(Cc1nc2cc(C(F)(F)F)ccc2nc1-c1ccccc1)c1ccc(OC)c(OC)c1`, for which the inhibition of growth at 0.1 µM in assay [2], in [4], in [8], in [9], in assay [10] and in [12] was below 40% in each case. The inhibition of growth at 0.1 µM in assay [15], in assay [20], in assay [21], in assay [22], in assay [25] and in assay [32] was below 40% throughout. Also, the inhibition of growth at 0.1 µM in assay [33], in [36], in [38], in assay [40], in assay [42] and in assay [43] was below 40% each time. Moreover, the inhibition of growth at 0.01 µM in assay [3] is below 40%; in assay [5] it was below 40%; in [6], below 40%; in assay [7], below 40%; in assay [11], below 40%; in [14], 22%. For the same compound, the inhibition of growth at 0.01 µM was below 40% in [17]; 39% in assay [18]; below 40% in [19]; below 40% in assay [23]; below 40% in assay [24]; below 40% in assay [26]. For the same compound, the inhibition of growth at 0.01 µM in assay [28], in assay [29], in assay [30], in assay [31], in [34] and in assay [35] was below 40% each time. The inhibition of growth at 0.01 µM in assay [37], in assay [39] and in assay [41] was below 40% in each case. Also, the inhibition of growth at 10 µM amounted to 56% in assay [13] and 15% in assay [16]. In assay [27], the GI50 (as a rule, the concentration that inhibits growth by half) is 25.1 nM.
